Assay results as given in BindingDB's records for doi:10.1021/ml1001807 (2011).

What was measured:
[1] = target: Insulin-like growth factor 1 receptor (Homo sapiens, UniProt P08069); experiment: Inhibition of IGF1R by TR-FRET based LanthaScreen assay
Summary of the method: (§1)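 TR-FRET LanthaScreen kinase assay with phosphorylation of a substrate; FGFR3 used as the K651E mutant. IC50 derived from two independent experiments; for some compounds, ALK and cKIT values are averages ± SDs of three independent experiments.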

[2] = target: Tyrosine-protein kinase JAK3 (Homo sapiens, UniProt P52333); experiment: Inhibition of JAK3 by Caliper mobility shift assay
Summary of the method: (§2)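 Caliper mobility shift kinase assay with phosphorylation of a substrate; IC50 derived from two independent experiments.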

[3] = target: Rho-associated protein kinase 2 (Homo sapiens, UniProt O75116); experiment: Inhibition of ROCK2 by Caliper mobility shift assay; summary of the method: as §2
[4] = target: Fibroblast growth factor receptor 3 (Homo sapiens, UniProt P22607); experiment: Inhibition of FGFR3 by TR-FRET based LanthaScreen assay; summary of the method: as §1
[5] = target: Cyclin-dependent kinase 2 (Homo sapiens, UniProt P24941); experiment: Inhibition of CDK2A by Caliper mobility shift assay
Summary of the method: (§3)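 Caliper microfluidic mobility shift readout of substrate phosphorylation, run per the group's earlier kinase protocol. IC50 taken from two independent experiments.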

[6] = target: Glycogen synthase kinase-3 beta (Homo sapiens, UniProt P49841); experiment: Inhibition of GSK3-beta by TR-FRET based LanthaScreen assay; summary of the method: as §1
[7] = target: 3-phosphoinositide-dependent protein kinase 1 (Homo sapiens) (UniProt O15530); experiment: Inhibition of PDK1 by Caliper mobility shift assay
[8] = target: Tyrosine-protein kinase JAK1 (Homo sapiens, UniProt P23458); experiment: Inhibition of JAK1 by TR-FRET based LanthaScreen assay
[9] = target: cAMP-dependent protein kinase catalytic subunit alpha (Homo sapiens, UniProt P17612); experiment: Inhibition of PKAalpha by Caliper mobility shift assay
[10] = target: Hepatocyte growth factor receptor (Homo sapiens, UniProt P08581); experiment: Inhibition of HGFR by TR-FRET based LanthaScreen assay
Summary of the method: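 LanthaScreen TR-FRET kinase format, run per the group's earlier protocol. IC50 from two independent experiments; for some compounds, PDGFRα and VEGFR2 values are means ± SD of three independent runs. The FGFR3 used was the K651E mutant.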

[11] = target: Tyrosine-protein kinase JAK2 (Homo sapiens, UniProt O60674); experiment: Inhibition of JAK2 by TR-FRET based LanthaScreen assay
[12] = target: Mitogen-activated protein kinase 14 (Homo sapiens, UniProt Q16539); experiment: Inhibition of p38alpha by Caliper mobility shift assay; summary of the method: as §3
[13] = target: Receptor tyrosine-protein kinase erbB-2 (Homo sapiens, UniProt P04626); experiment: Inhibition of HER2 by TR-FRET based LanthaScreen assay; summary of the method: as §1
[14] = target: Proto-oncogene tyrosine-protein kinase receptor Ret (Homo sapiens, UniProt P07949); experiment: Inhibition of RET by TR-FRET based LanthaScreen assay; summary of the method: as §1
Aurora kinase A = Aurora kinase A (Homo sapiens, UniProt O14965); experiment: Inhibition of Aurora A kinase by Caliper mobility shift assay; summary of the method: as §2
[15] = target: Serine/threonine-protein kinase N1 (Homo sapiens, UniProt Q16512); experiment: Inhibition of PKN1 by Caliper mobility shift assay; summary of the method: as §2
Ephrin type-B receptor 4 = Ephrin type-B receptor 4 (Homo sapiens, UniProt P54760); experiment: Inhibition of EPHB4 by TR-FRET based LanthaScreen assay; summary of the method: as §1
[16] = target: ALK tyrosine kinase receptor (Homo sapiens, UniProt Q9UM73); experiment: Inhibition of ALK by TR-FRET based LanthaScreen assay; summary of the method: as §1
[17] = target: Tyrosine-protein kinase receptor UFO (Homo sapiens, UniProt P30530); experiment: Inhibition of Axl by TR-FRET based LanthaScreen assay; summary of the method: as §1
[18] = target: Serine/threonine-protein kinase N2 (Homo sapiens, UniProt Q16513); experiment: Inhibition of PKN2 by Caliper mobility shift assay; summary of the method: as §2
[19] = target: Tyrosine-protein kinase ZAP-70 (Homo sapiens, UniProt P43403); experiment: Inhibition of ZAP70 by TR-FRET based LanthaScreen assay; summary of the method: as §1
Ephrin type-A receptor 4 = Ephrin type-A receptor 4 (Homo sapiens, UniProt P54764); experiment: Inhibition of EPHA4 by TR-FRET based LanthaScreen assay; summary of the method: as §1
Insulin receptor = Insulin receptor (Homo sapiens, UniProt P06213); experiment: Inhibition of INSR by TR-FRET based LanthaScreen assay; summary of the method: as §1

Chain of Tyrosine-protein kinase receptor UFO (P30530 whole entry): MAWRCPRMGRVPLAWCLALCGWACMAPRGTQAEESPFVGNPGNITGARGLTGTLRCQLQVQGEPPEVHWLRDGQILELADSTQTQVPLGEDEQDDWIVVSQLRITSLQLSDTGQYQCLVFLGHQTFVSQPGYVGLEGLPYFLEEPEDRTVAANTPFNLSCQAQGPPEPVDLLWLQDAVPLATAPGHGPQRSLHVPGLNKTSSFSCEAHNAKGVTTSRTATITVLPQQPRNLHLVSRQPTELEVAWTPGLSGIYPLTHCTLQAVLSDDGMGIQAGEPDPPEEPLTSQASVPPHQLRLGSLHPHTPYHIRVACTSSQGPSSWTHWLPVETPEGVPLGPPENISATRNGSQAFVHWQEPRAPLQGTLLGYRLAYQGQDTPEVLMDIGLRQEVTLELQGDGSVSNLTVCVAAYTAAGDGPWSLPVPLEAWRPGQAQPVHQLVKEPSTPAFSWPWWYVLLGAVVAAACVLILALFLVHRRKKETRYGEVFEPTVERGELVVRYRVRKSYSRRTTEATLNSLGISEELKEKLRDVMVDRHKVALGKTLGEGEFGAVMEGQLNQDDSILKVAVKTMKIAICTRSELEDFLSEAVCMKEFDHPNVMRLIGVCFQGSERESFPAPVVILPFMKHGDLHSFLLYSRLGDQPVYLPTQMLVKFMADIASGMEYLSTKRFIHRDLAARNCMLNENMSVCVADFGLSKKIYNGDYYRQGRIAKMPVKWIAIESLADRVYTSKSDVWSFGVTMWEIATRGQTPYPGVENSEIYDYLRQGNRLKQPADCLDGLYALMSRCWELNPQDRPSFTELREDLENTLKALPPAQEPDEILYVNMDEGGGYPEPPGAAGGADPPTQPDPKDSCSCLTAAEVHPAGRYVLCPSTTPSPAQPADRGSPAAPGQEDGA
Chain of Tyrosine-protein kinase JAK1 (P23458 whole entry): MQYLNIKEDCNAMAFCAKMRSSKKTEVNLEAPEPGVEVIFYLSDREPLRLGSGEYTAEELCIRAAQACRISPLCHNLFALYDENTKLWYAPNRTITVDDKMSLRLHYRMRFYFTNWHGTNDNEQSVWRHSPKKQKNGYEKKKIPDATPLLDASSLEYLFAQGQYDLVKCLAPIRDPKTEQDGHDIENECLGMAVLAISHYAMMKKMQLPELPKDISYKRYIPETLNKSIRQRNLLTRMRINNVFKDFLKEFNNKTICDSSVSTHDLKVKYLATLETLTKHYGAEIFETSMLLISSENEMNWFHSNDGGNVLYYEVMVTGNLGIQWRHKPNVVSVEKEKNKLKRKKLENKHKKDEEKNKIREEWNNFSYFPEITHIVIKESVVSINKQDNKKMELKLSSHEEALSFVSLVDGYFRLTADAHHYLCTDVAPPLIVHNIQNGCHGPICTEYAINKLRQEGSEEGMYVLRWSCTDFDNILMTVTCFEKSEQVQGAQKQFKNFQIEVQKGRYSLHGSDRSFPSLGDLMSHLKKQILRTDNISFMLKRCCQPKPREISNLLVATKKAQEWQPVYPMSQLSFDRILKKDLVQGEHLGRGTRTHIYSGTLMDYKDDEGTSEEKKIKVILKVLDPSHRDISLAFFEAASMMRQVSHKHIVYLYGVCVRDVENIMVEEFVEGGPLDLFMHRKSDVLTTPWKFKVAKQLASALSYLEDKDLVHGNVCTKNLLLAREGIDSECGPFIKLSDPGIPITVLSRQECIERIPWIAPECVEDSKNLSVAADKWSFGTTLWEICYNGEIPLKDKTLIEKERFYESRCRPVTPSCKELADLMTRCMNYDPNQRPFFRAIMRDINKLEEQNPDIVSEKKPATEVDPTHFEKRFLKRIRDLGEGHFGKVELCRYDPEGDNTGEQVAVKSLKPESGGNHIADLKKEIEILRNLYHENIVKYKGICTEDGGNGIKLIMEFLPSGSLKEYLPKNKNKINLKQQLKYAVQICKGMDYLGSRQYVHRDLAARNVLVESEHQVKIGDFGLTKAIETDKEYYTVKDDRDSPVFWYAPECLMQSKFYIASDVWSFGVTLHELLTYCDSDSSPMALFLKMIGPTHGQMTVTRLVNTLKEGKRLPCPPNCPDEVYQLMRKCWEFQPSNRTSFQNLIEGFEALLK
Chain of Tyrosine-protein kinase JAK3 (P52333 whole entry): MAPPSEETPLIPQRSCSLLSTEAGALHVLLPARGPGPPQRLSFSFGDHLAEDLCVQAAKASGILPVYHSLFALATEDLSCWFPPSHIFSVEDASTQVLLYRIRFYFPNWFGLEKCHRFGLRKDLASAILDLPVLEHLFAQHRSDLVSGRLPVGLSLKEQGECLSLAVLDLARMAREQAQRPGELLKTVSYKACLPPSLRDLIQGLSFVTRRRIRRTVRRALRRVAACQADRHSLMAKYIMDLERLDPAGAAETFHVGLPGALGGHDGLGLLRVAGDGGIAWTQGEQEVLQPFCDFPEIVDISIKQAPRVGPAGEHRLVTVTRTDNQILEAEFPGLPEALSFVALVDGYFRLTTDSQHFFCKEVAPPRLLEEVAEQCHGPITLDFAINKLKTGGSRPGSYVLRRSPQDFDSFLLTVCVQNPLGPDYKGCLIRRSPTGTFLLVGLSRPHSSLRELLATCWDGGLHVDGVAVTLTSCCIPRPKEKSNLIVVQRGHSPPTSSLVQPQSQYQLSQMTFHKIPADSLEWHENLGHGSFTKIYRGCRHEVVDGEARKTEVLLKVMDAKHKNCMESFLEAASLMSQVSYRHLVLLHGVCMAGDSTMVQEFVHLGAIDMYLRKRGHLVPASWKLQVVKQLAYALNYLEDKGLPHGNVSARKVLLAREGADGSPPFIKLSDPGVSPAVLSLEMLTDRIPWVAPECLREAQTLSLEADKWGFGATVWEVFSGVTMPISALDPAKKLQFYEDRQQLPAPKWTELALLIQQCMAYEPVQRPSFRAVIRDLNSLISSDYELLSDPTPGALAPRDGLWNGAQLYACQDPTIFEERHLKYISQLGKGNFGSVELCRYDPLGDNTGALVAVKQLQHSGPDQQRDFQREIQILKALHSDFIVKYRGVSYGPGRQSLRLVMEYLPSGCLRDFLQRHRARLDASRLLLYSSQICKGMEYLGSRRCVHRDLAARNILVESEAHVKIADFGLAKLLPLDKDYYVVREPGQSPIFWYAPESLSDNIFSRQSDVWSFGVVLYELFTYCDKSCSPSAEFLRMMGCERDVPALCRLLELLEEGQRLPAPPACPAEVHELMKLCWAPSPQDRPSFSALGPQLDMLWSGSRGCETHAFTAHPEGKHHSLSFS
Chain of Fibroblast growth factor receptor 3 (P22607 whole entry): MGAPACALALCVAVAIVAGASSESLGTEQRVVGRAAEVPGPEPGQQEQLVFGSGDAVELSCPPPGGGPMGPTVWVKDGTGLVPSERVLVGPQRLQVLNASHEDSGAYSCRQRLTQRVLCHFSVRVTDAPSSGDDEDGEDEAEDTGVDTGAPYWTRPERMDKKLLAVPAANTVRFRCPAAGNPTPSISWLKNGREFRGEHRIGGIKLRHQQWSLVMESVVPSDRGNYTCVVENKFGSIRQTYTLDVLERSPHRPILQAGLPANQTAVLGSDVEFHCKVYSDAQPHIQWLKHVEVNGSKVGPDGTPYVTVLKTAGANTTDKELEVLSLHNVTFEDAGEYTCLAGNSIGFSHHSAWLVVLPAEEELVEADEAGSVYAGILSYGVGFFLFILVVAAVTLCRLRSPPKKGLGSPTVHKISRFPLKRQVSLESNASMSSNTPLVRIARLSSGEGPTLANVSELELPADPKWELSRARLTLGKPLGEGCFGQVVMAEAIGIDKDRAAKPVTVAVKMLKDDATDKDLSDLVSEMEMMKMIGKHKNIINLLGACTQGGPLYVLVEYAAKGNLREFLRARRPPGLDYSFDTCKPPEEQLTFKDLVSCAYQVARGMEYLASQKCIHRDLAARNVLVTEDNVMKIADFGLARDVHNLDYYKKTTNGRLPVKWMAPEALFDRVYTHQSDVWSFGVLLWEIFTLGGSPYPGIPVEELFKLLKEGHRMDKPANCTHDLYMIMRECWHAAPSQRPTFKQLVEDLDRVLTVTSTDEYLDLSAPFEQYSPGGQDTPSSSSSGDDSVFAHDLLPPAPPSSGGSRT
Chain of Tyrosine-protein kinase JAK2 (O60674 whole entry): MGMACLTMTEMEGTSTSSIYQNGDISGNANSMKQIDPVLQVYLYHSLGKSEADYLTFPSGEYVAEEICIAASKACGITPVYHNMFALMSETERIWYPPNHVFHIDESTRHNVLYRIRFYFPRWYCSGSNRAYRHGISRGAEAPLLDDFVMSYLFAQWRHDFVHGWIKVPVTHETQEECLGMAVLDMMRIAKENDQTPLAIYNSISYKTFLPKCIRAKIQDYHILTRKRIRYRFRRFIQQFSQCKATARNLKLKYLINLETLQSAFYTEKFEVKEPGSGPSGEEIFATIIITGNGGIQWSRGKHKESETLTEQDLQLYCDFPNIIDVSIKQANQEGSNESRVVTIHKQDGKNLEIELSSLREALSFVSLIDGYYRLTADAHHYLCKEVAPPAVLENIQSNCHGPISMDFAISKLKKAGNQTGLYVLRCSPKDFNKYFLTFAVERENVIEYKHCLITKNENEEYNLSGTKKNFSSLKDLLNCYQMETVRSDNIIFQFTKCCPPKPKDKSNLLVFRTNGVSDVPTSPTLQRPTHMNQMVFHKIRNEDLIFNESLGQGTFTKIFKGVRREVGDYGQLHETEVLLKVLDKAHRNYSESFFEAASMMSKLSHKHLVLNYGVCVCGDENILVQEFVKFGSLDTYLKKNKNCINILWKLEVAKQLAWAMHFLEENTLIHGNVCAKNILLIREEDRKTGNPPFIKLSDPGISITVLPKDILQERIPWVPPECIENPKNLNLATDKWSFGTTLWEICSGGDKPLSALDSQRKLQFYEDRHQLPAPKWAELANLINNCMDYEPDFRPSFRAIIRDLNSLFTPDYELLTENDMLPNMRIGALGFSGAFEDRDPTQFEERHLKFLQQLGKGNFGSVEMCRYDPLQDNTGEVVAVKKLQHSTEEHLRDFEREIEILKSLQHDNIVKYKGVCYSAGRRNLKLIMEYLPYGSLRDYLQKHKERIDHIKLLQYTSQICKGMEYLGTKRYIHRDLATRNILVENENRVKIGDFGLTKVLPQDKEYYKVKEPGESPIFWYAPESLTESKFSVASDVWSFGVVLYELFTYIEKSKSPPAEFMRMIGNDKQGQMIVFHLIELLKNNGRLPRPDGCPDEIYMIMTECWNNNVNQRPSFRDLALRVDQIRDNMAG

COc1cc(O)c2c(c1)CCCC(=O)C(=O)C(O)CCC[C@H](C)OC2=O (stereo partly drawn) [L-783277]
IC50 [1]: > 10 µM | IC50 [2]: > 10 µM | IC50 [3]: > 10 µM | IC50 [4]: > 10 µM | IC50 [5]: > 10 µM | IC50 [6]: > 10 µM | IC50 [7]: > 10 µM | IC50 [8]: > 10 µM | IC50 [9]: > 10 µM | IC50 [10]: > 10 µM | IC50 [11]: > 10 µM | IC50 [12]: > 10 µM | IC50 [13]: > 10 µM | IC50 [14]: > 10 µM | IC50 (Aurora kinase A): > 10 µM | IC50 [15]: > 10 µM | IC50 (Ephrin type-B receptor 4): > 10 µM | IC50 [16]: 0.763 µM | IC50 [17]: > 10 µM | IC50 [18]: > 10 µM | IC50 [19]: > 10 µM | IC50 (Ephrin type-A receptor 4): > 10 µM | IC50 (Insulin receptor): > 10 µM
